Rows were chosen to be rich in hits. Some 3.9% of all compounds tested hit in one or more screens of this group.
CRFR2-BP ag: agonists of human CRF-binding protein/CRF-R2 receptor complex; HEK293 CRF-R2/CRF-BP, calcium dye fluorescence (FLIPR); percent of saturating CRF peptide response; hit rate 0.46% among 350,000; activation, % at 13.2 µM;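 active = activation of at least 50%, plus an integration ratio under a set limit after plate pattern correction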
CRFBP-R2 block: antagonists of CRF-binding protein/CRF-R2 receptor complex; HEK293 CRF-R2/CRF-BP, CRF-induced calcium fluorescence; inhibition, % at 11.8 µM; hit rate 0.59% among 350,000;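 active = inhibition of the ligand-induced calcium signal above about 50% at the single tested concentration, limit read from the data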
TAAR1 antag: human TAAR1 antagonism. Q96RJ0. CHO RD-HGA16 TAAR1, Fluo-8 calcium fluorescence, antagonist. inhibition, % at 3 µM. hit rate 1.5% among 360,000. AID 624466;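 active = inhibition above a per-plate cutoff, the mean inhibition of test compounds on that plate plus 3 SD, cut at about 49% in these data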
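Assay system: CHO-derived RD-HGA16 cells stably expressing human TAAR1 plus Gα16. Timing: 140 s kinetic read after compound, 140 s after agonist. Technique: kinetic Fluo-8 calcium fluorescence measurement. Measure: % inhibition of agonist calcium response.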
TAAR1 agonist: agonists of human TAAR1. CHO RD-HGA16 TAAR1, Fluo-8 calcium fluorescence; vehicle wells 0%, saturating PEA agonist 100%. Q96RJ0. hit rate 0.99% among 360,000. activation, % at 3 µM;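 active = activation above the mean activation of all test compounds in the run plus 3 SD, cut at about 38% in these data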
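test system = CHO RD-HGA16 cells carrying human TAAR1 plus Gα16 | schedule = 17-24 h seeding, 75 min 37 °C dye, 30 min RT | compound dosing = 3 µM single concentration | control set = DMSO and PEA EC100 | replicates = n 1 | signal = Fluo-8 fluorescence, 5 s baseline then 140 s kinetic read | measure = percent activation vs PEA EC100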
ANO1 block: inhibitors of mouse TMEM16A calcium-activated chloride channel; hit rate 1.2% among 310,000; HEK293 TMEM16A/YFP iodide influx fluorescence, ionomycin; Q8BHY3; normalized B-score (activity score, 25-100; higher = stronger inhibition) at 10 µM;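 active = ratio plate-corrected score three or more library SD toward inhibition, starting fluorescence score within five deviations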;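 note: score derived from kinetic fluorescence span divided by baseline fluorescence per well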
Target sequence (Q8BHY3 whole entry, looked up): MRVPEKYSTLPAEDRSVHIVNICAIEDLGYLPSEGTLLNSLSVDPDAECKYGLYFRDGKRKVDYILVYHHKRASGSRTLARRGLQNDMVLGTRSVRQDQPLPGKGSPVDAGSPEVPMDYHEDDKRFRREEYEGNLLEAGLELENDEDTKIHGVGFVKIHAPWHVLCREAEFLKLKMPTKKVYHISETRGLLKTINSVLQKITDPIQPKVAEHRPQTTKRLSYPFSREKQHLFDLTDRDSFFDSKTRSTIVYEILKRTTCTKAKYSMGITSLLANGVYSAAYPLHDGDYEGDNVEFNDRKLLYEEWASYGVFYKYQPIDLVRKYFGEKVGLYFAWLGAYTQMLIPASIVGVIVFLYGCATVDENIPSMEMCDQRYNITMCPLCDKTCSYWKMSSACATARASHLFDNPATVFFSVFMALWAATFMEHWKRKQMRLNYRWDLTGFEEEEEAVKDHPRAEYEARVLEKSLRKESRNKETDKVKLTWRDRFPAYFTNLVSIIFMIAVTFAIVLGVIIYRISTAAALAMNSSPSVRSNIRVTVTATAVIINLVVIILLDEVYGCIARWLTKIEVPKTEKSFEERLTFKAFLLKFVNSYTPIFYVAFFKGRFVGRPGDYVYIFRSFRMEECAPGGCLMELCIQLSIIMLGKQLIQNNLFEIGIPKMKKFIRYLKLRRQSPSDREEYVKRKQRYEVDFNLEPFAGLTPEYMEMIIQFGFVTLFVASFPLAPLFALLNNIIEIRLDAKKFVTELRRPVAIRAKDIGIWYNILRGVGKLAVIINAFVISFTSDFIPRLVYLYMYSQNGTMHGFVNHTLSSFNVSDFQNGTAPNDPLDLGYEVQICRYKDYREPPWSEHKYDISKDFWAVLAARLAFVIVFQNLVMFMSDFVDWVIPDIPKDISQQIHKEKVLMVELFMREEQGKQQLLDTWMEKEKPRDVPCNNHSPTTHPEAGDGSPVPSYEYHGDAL
TMEM16A act: mouse TMEM16A channel activation, primary screen; HEK293 TMEM16A/YFP-H148Q/I152L, iodide quench fluorescence; stronger effect = lower value; hit rate 0.3% among 340,000; B-score at 10 µM; Q8BHY3;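 active = fluorescence-ratio B-score plate-corrected deviation score at least 3 library SD below zero, with starting fluorescence score within 5 deviations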;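 note: channel opened by trigger with iodide after compound preincubation; score built on the fluorescence ratio of max minus min over baseline; more negative score means more quench and so TMEM16A activation or potentiation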
Hits are given with their value; . = inactive; / = no result given.

SMILES	CRFR2-BP ag	CRFBP-R2 block	TAAR1 antag	TAAR1 agonist	ANO1 block	TMEM16A act
Cc1ccc(NC(=O)C[n+]2ccn(C3=C([O-])c4ccccc4C3=O)c2)cc1	.	.	.	43.2	.	.
CC1(C)C2CC=C(/C=N/NC(=O)c3ccccc3O)C1C2 (configuration not stated)	.	59	.	.	.	.
COc1ccc(-c2nnc(SCC(=O)N(Cc3ccccc3)C(C)(C)C)o2)cc1OC	.	.	.	.	100	.
CCOc1ccccc1N1Cc2cc(C)c(C)cc2C1	.	.	.	.	.	.
CCOC(=O)C1=C(COC(=O)c2ccc(OC(C)C)cc2)NC(=O)NC1C (configuration not stated)	.	.	.	.	.	.
Cc1ccc(NC(=O)CCn2cnc3ccccc3c2=O)cc1Cl	.	.	.	40	.	.
CCOC(=O)c1ccccc1NC(=O)COC(=O)CCC(=O)c1ccc(C)cc1	.	.	.	.	.	.
COc1ccc(CCNC(=O)CNCC2CCCCC2)cc1OC	.	.	.	.	.	.
CC1(C)C(/C=C/C=C/C=C/C=C2\N(CCCCS(=O)(=O)O)c3ccc4ccccc4c3C2(C)C)=[N+](CCCCS(=O)(=O)[O-])c2ccc3ccccc3c21	.	69	/	/	.	.
COc1ccc(OCC(=O)NNc2c3ccccc3nc3ccccc23)cc1	.	.	59	.	.	.
NNC(=S)NC1CCS(=O)(=O)C1 (configuration not stated)	.	108	.	.	.	.
CC(C)(C)n1cn[nH]c1=S	.	.	.	.	.	.
CCOc1ccc(NC(=O)c2ccc3nccnc3c2)cc1	.	.	.	.	.	.
O=C(COC(=O)c1cccc(N2C(=O)c3ccccc3C2=O)c1)Nc1ccccc1	.	.	.	.	.	.
COc1ccc(N2CCN(c3oc(-c4ccc(OC)c(OC)c4)nc3C#N)CC2)cc1	.	.	.	.	.	.
Nc1c(-c2ccccc2)sc2ccc3ccccc3[n+]12	.	.	.	.	.	.
CCCCc1ccc(NC(=O)Nc2cccnc2)cc1	.	.	.	.	.	.
Cc1cc(C(=O)COC(=O)c2ccc(O)cc2)c(C)n1-c1ccccc1F	.	.	.	.	.	-28.9
COc1cccc(-n2cc(CN(C)Cc3nc(Cc4cccc(F)c4)no3)cn2)c1	.	.	.	.	.	.
COc1ccccc1CNC(=O)C(=O)NCCC1CCCCN1S(=O)(=O)c1ccccc1 (configuration not stated)	.	.	.	.	.	.
NC(N)=N/N=C/c1ccc(Cl)c(Cl)c1	.	.	.	39.4	.	.
CCOC(=O)C(CSCC(=O)c1ccc(Br)cc1)NC(=O)OC(C)(C)C (configuration not stated)	/	/	/	/	100	/
Cc1cc(C)cc(N(CC(=O)NCc2ccco2)C(=O)c2snc(C(N)=O)c2N)c1	.	.	.	.	.	.
Cc1cc(NC(=O)CSCC(=O)Nc2ccccc2Oc2ccccc2)no1	.	.	.	.	.	.
Cc1ccc(/C=C2\CCC3=C2OC(N)=C(C#N)C3c2ccc(C)cc2)cc1 (configuration not stated)	252.9	.	/	/	.	.
SMILES	CRFR2-BP ag	CRFBP-R2 block	TAAR1 antag	TAAR1 agonist	ANO1 block	TMEM16A act
N#CC1(Nc2ccccc2)C(=O)Nc2ccccc21 (configuration not stated)	.	.	.	.	.	.
O=C(Nc1ccc(C(=O)NCCCN2CCN(c3ccc(F)cc3)CC2)cc1)C1=CSCCO1	62.0	.	.	45.4	.	.
CC(CCc1ccccc1)NC(=O)CC(C)c1ccccc1 (configuration not stated)	.	.	.	.	.	.
COc1cccc(/C=C2\Oc3cc(OCC(=O)N4CCCC4)ccc3C2=O)c1OC	.	.	.	.	.	-38
CNC(=S)N1N=C(c2ccc(OC)cc2)CC1c1ccc(Cl)cc1Cl (configuration not stated)	.	.	.	.	.	.
COc1cc2c(cc1OC)C(=O)N1[C@H]3c4ccccc4OC[C@@H]3[C@H](c3ccccc3)[C@]1(C)C(=O)N2	.	.	.	.	.	.
O=C(/C=C/c1cccc(F)c1)OCC(=O)N1CCc2ccccc21	.	.	49	.	/	.
Cn1c(N)nc2nc[nH]c2c1=S	.	.	.	.	/	.
Cc1c(C(=O)N2CC(C(=O)N3CCCCC3)Oc3ccccc32)oc2ccccc12 (configuration not stated)	.	75	.	.	/	.
CCC(C)(C)NC(=O)c1ccc2c(c1)OCCO2	.	.	.	.	.	-27
c1ccc(CNc2ncnc3c2oc2ccccc23)nc1	.	.	.	.	.	.
Cc1ccc(NS(=O)(=O)c2ccc(OCC(=O)NCc3ccco3)cc2)cc1	.	.	.	40	.	.
O=C(CNC(=O)C1COc2ccccc2O1)N/N=C/c1ccc(O)cc1O (configuration not stated)	.	.	.	41	.	.
O=C(CSc1ncnc2c1cnn2-c1ccccc1)Nc1ccccc1	.	.	.	40	.	.
COc1cccc(-c2cc(C(=O)N3CCN(c4ncccn4)CC3)c3ccccc3n2)c1	.	.	56	.	.	.
CN1C/C(=C\c2ccc(N3CCOCC3)cc2)C(=O)/C(=C/c2ccc(N3CCOCC3)cc2)C1	66	.	.	.	.	.
COc1ccc2nc(N=NC3=C(O)CC(C)(C)CC3=O)sc2c1	.	50	.	.	.	.
CCCCC(CC)CNC(=O)C1CC=CCC1C(=O)O (configuration not stated)	.	.	.	37	.	.
Cc1cc(S(=O)(=O)Nc2ccc3c(c2)n(C)c(=O)n3C)ccc1F	.	.	.	.	100	.
CN(C)S(=O)(=O)c1cccc(NC(=O)c2ccccc2SCC(=O)N2CCCC2)c1	.	.	.	.	/	/
CCOC(=O)c1sc(=NC(=O)c2ccc(Cl)s2)n(C)c1C	.	114.2	.	.	.	.
COc1ccc(Cl)cc1Nc1nc(NCCO)nc(N2CCCCC2)n1	.	51.1	.	.	.	.
CN(C)c1ccc(/C=C/C(=O)c2ccccc2)cc1[N+](=O)[O-]	.	.	.	.	.	.

Compound activity as filed in PubChem BioAssay.
